Test results as given in ChEMBL document CHEMBL2434885, “cis-Dichloroplatinum(II) complexes tethered to dibenzo[c,h][1,6]naphthyridin-6-ones: synthesis and cytotoxicity in human cancer cell lines in vitro” (Eur J Med Chem, 2013).

Key:
Format in all cases: functional, cell-based
HCT-116 = assay: Cytotoxicity against human HCT116 cells after 72 hrs by crystal-violet staining-based spectrophotometric analysis; settings: HCT-116, 72 h
Outline: (§1)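 Subconfluent, exponentially growing, mycoplasma-free monolayers in RPMI 1640 + 10% FBS, 5% CO2. Cells treated 72 h with 0–500 µM (compounds in physiological serum, or in DMF at ≤3% final). Cells then PBS-washed, ethanol-fixed, stained with 1% crystal violet and eluted in 33% acetic acid, with A570 read. Triplicates, three independent experiments. IC50 taken from concentration–response curves as 50% growth inhibition.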

SW480 = assay: Cytotoxicity against human SW480 cells after 72 hrs by crystal-violet staining-based spectrophotometric analysis; settings: SW480, 72 h; outline: as §1
HT-29 = assay: Cytotoxicity against human HT-29 cells after 72 hrs by crystal-violet staining-based spectrophotometric analysis; settings: HT-29, 72 h; outline: as §1

Row | Compound | IC50 (HCT-116) | IC50 (SW480) | IC50 (HT-29)
1 | NCCNCCn1c(=O)c2cc([N+](=O)[O-])ccc2c2cnc3cc4c(cc3c21)OCO4 | 25 µM | 40.7 µM | 43 µM
2 | NCCNCCCn1c(=O)c2cc([N+](=O)[O-])ccc2c2cnc3cc4c(cc3c21)OCO4 | 12.2 µM | 30.1 µM | 22.2 µM
3 | NCCNCCCCn1c(=O)c2cc([N+](=O)[O-])ccc2c2cnc3cc4c(cc3c21)OCO4 | 30.7 µM | 43.7 µM | 41.2 µM
4 | NCCNCCCCCn1c(=O)c2cc([N+](=O)[O-])ccc2c2cnc3cc4c(cc3c21)OCO4 | 25.2 µM | 50.7 µM | 47.6 µM
5 | NCCNCCCCCCn1c(=O)c2cc([N+](=O)[O-])ccc2c2cnc3cc4c(cc3c21)OCO4 | 15.4 µM | 24 µM | 30.8 µM
